Legend:
[1] = Cmax in rat at 0.1 mg/kg, iv and 1 mg/kg, po; type: ADME, organism-based; conditions: in vivo
Outline: (§1)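 Rat pharmacokinetics measured after 1 mg/kg po and 0.1 mg/kg iv dosing.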

[2] = molecular target: T1, Prostaglandin E2 receptor EP3 subtype (Mus musculus, UniProt P30557); experiment: Displacement of [3H]-PGE2 from mouse EP3 receptor expressed in CHO cells after 60 mins by liquid scintillation counter; type: cell-based
T1 sequence (P30557 whole entry): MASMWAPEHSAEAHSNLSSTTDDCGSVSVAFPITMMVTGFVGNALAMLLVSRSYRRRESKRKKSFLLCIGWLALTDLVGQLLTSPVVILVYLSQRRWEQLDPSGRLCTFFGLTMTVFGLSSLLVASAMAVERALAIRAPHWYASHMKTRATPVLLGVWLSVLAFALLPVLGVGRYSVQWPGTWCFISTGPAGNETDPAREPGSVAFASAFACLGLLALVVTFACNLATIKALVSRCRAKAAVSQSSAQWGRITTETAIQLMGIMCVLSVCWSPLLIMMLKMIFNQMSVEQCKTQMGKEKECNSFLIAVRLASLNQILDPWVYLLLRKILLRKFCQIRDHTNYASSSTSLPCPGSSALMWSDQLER
Outline: (§2)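 Membranes from CHO cells stably expressing mouse EP1–4, incubated with 2.5 nM [³H]PGE₂ and test compound at various concentrations in 10 mM KH₂PO₄–KOH, 1 mM EDTA, 10 mM MgCl₂, 0.1 mM NaCl, pH 6.0. Incubated 25 °C, 60 min (EP1: 20 min). Filtration on GF/B, ice-cold buffer wash, scintillation counting. Nonspecific binding with excess unlabeled PGE₂. IC50 from regression curve; Ki = IC50/(1+[L]/Kd).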

[3] = Oral bioavailability in rat at 1 mg/kg; type: ADME, organism-based; conditions: in vivo
[4] = molecular target: T2, Prostaglandin E2 receptor EP1 subtype (Mus musculus, UniProt P35375); experiment: Displacement of [3H]-PGE2 from mouse EP1 receptor expressed in CHO cells after 20 mins by liquid scintillation counter; type: cell-based; outline: as §2
T2 sequence (P35375 whole entry): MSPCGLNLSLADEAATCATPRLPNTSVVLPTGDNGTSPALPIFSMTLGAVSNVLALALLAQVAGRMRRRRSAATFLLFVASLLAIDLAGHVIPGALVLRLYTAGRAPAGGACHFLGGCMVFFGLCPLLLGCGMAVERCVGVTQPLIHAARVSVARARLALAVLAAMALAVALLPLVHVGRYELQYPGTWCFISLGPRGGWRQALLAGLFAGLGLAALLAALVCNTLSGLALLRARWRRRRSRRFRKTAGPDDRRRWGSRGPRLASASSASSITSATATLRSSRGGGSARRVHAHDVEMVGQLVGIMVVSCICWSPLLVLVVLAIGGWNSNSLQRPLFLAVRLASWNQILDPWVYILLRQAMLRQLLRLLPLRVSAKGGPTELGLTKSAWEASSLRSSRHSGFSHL

[5] = molecular target: Prostaglandin E2 receptor EP2 subtype (Mus musculus, UniProt Q62053); experiment: Displacement of [3H]-PGE2 from mouse EP2 receptor expressed in CHO cells after 60 mins by liquid scintillation counter; type: cell-based; outline: as §2
Chain of Prostaglandin E2 receptor EP2 subtype (Q62053 whole entry): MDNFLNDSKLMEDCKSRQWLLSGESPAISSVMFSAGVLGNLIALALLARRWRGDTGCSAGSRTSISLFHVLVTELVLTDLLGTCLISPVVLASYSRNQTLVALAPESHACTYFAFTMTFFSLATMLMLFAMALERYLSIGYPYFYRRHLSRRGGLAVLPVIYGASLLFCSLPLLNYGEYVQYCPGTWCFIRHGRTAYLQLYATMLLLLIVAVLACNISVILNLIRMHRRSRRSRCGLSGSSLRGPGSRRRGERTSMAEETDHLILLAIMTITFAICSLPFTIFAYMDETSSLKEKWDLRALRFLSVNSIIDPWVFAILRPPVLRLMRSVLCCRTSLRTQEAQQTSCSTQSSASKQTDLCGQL

[6] = molecular target: Prostaglandin E2 receptor EP4 subtype (Mus musculus, UniProt P32240); experiment: Displacement of [3H]-PGE2 from mouse EP4 receptor expressed in CHO cells after 60 mins by liquid scintillation counter; type: cell-based; outline: as §2
Chain of Prostaglandin E2 receptor EP4 subtype (Mus musculus, UniProt P32240) (P32240 whole entry): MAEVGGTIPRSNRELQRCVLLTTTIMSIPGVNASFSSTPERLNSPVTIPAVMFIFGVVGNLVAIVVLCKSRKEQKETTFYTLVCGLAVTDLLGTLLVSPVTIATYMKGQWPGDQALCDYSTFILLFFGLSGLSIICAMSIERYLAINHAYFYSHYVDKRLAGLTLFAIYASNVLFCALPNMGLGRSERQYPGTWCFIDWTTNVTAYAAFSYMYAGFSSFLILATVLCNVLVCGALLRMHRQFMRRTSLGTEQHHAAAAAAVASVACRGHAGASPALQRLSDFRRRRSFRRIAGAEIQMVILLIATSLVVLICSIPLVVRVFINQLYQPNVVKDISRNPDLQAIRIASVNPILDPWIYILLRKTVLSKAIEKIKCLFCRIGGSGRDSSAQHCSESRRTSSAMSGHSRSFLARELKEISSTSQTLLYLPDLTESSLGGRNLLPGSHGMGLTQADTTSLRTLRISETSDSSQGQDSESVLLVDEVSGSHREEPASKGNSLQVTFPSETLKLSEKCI

[7] = Volume of distribution at steady state in rat at 0.1 mg/kg, iv and 1 mg/kg, po; type: ADME, organism-based; conditions: in vivo, read-out: Vdss; outline: as §1
[8] = Total clearance rat at 0.1 mg/kg, iv and 1 mg/kg, po; type: ADME, organism-based; conditions: in vivo; outline: as §1
[9] = AUC in rat at 0.1 mg/kg, iv and 1 mg/kg, po; type: ADME, organism-based; conditions: plasma; outline: as §1
[10] = molecular target: Prostaglandin E2 receptor EP4 subtype (Rattus norvegicus, UniProt P43114); experiment: Agonist activity at rat EP4 receptor expressed in CHO cells assessed as cAMP production after 10 mins by radioimmunoassay; type: functional, cell-based
Chain of Prostaglandin E2 receptor EP4 subtype (Rattus norvegicus, UniProt P43114) (P43114 whole entry): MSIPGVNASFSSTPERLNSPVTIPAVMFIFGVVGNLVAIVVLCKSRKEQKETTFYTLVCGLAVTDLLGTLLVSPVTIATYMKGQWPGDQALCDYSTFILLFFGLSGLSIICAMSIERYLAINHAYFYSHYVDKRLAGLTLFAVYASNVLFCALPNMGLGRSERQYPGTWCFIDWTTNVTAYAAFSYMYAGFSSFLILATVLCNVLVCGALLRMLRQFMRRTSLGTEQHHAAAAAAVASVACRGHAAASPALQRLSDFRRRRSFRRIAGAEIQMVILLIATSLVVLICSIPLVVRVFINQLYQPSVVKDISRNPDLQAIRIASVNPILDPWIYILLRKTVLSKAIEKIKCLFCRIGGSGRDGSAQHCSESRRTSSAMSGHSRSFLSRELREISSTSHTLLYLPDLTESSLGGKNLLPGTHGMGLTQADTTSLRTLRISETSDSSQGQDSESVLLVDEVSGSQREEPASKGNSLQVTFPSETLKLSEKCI
Outline: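 CHO cells expressing rat EP4 seeded at 1×10^5 cells/well and grown 2 days. Washed with MEM, then 10 min at 37 °C in MEM with 2 µM diclofenac. Preincubated 10 min at 37 °C in assay medium with 1% BSA. Test compound added, 10 min at 37 °C. Stopped with ice-cold 10% trichloroacetic acid. cAMP measured by radioimmunoassay.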

Rattus norvegicus [11] = experiment: Inhibition of LPS induced TNF-alpha production in po dosed Sprague-Dawley rat administered 30 mins before LPS challenge measured after 90 mins by ELISA; type: functional
Outline: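 Seven-week-old Sprague–Dawley rats dosed orally with compound in sterile saline containing 20% HP-β-CD. LPS (1 mg/mL in sterile saline) given iv at 10 µg/2 mL/kg 30 min later. Blood drawn by aortic puncture into heparinized syringes 90 min after LPS. Plasma taken after centrifugation at 4 °C and frozen. Result given as ED50.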

Rattus norvegicus [12] = experiment: Dose normalized cmax in rat at 1 mg/kg, po; type: ADME, organism-based; parameters: dose 1 mg/kg, route oral; conditions: in vivo
Outline: (§3)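 Rat PK after 1 mg/kg po and 0.1 mg/kg iv. Cmax and AUC normalized to a 1 mg/kg dose.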

Rattus norvegicus [13] = experiment: Dose normalized AUC in rat at 1 mg/kg, po; type: ADME, organism-based; parameters: dose 1 mg/kg, route oral; conditions: in vivo; outline: as §3

Structure (SMILES): Cc1cccc(C[C@H](O)/C=C/[C@H]2COC(=O)N2CCSCCCC(=O)O)c1
- Cmax [1]: 5.4 ng/mL
- Ki [2]: 2800 nM
- bioavailability [3]: 4.5%
- Ki [4]: 4400 nM
- Ki [5]: > 10000 nM
- Ki [6]: 2.5 nM
- Vd [7]: 0.291 L/kg
- clearance [8]: 47 mL/min/kg
- AUC [9]: 16.1 ng·h/mL
- EC50 [10]: 33 nM
- ED50 (Rattus norvegicus [11]): > 1 mg/kg

Structure (SMILES): CCc1cccc(C[C@H](O)/C=C/[C@H]2CSC(=O)N2CCSCCCC(=O)O)c1
- Cmax [1]: 10.4 ng/mL
- Ki [2]: 65 nM
- bioavailability [3]: 8.6%
- Ki [4]: 4600 nM
- Ki [5]: > 10000 nM
- Ki [6]: 0.88 nM
- Vd [7]: 0.538 L/kg
- clearance [8]: 75 mL/min/kg
- AUC [9]: 19.5 ng·h/mL
- EC50 [10]: 1.9 nM
- ED50 (Rattus norvegicus [11]): 1 mg/kg

Structure (SMILES): O=C(O)CCCSCCN1C(=O)SC[C@@H]1/C=C/[C@@H](O)Cc1cccc(C(F)(F)F)c1
- Cmax [1]: 5.3 ng/mL
- Ki [2]: 280 nM
- bioavailability [3]: 5.5%
- Ki [4]: > 10000 nM
- Ki [5]: > 10000 nM
- Ki [6]: 0.97 nM
- Vd [7]: 0.512 L/kg
- clearance [8]: 51 mL/min/kg
- AUC [9]: 14.6 ng·h/mL
- EC50 [10]: 4.3 nM
- ED50 (Rattus norvegicus [11]): 1 mg/kg

Structure (SMILES): O=C(O)CCCSCCN1C(=O)OC[C@@H]1/C=C/[C@@H](O)Cc1cccc(C(F)(F)F)c1
- Cmax [1]: 3.8 ng/mL
- Ki [2]: 1600 nM
- bioavailability [3]: 6.7%
- Ki [4]: > 10000 nM
- Ki [5]: > 10000 nM
- Ki [6]: 2 nM
- Vd [7]: 0.631 L/kg
- clearance [8]: 67 mL/min/kg
- AUC [9]: 16.7 ng·h/mL
- EC50 [10]: 12 nM
- ED50 (Rattus norvegicus [11]): 3 mg/kg

Structure (SMILES): Cc1cccc(C[C@H](O)/C=C/[C@H]2CCC(=S)N2CCSCCCC(=O)O)c1
- Cmax [1]: 3.4 ng/mL
- Ki [2]: 980 nM
- bioavailability [3]: 9.8%
- Ki [4]: 2800 nM
- Ki [5]: 1700 nM
- Ki [6]: 0.5 nM
- Vd [7]: 1.76 L/kg
- clearance [8]: 61 mL/min/kg
- AUC [9]: 29.9 ng·h/mL
- EC50 [10]: 7.7 nM
- ED50 (Rattus norvegicus [11]): 1 mg/kg

Structure (SMILES): COCc1cccc(C[C@H](O)/C=C/[C@H]2CCC(=S)N2CCCCCCC(=O)O)c1
- Cmax [1]: 6.5 ng/mL
- Ki [2]: 6300 nM
- bioavailability [3]: 12.3%
- Ki [4]: > 10000 nM
- Ki [5]: 1400 nM
- Ki [6]: 2 nM
- Vd [7]: 0.53 L/kg
- clearance [8]: 102 mL/min/kg
- AUC [9]: 20.6 ng·h/mL
- EC50 [10]: 7.3 nM
- ED50 (Rattus norvegicus [11]): 3 mg/kg

Structure (SMILES): CCCc1cccc(C[C@H](O)/C=C/[C@H]2CSC(=O)N2CCSCCCC(=O)O)c1
- Cmax [1]: 11.4 ng/mL
- Ki [2]: 1200 nM
- bioavailability [3]: 6.3%
- Ki [4]: > 10000 nM
- Ki [5]: > 10000 nM
- Ki [6]: 0.98 nM
- Vd [7]: 1.28 L/kg
- clearance [8]: 52 mL/min/kg
- AUC [9]: 17.7 ng·h/mL
- EC50 [10]: 6.1 nM
- ED50 (Rattus norvegicus [11]): 1 mg/kg

Structure (SMILES): O=C(O)CCCSCCN1C(=O)SC[C@@H]1/C=C/[C@@H](O)Cc1ccccc1
- Cmax [1]: 2.7 ng/mL
- Ki [2]: 39 nM
- bioavailability [3]: 3.5%
- Ki [4]: > 10000 nM
- Ki [5]: > 10000 nM
- Ki [6]: 0.65 nM
- Vd [7]: 0.792 L/kg
- clearance [8]: 56 mL/min/kg
- AUC [9]: 4 ng·h/mL
- EC50 [10]: 4.8 nM
- ED50 (Rattus norvegicus [11]): 1 mg/kg

Structure (SMILES): COCc1cccc(C[C@H](O)/C=C/[C@H]2CCC(=O)N2CCCCCCC(=O)O)c1
- Ki [2]: > 10000 nM
- bioavailability [3]: 1.2%
- Ki [4]: > 10000 nM
- Cmax/dose (Rattus norvegicus [12]): 1.6 ng/mL
- Ki [5]: > 10000 nM
- Ki [6]: 10 nM
- Vd [7]: 0.386 L/kg
- clearance [8]: 35 mL/min/kg
- AUC/dose (Rattus norvegicus [13]): 6.4 ng·h/mL
- EC50 [10]: 15 nM
- ED50 (Rattus norvegicus [11]): 1 mg/kg

Structure (SMILES): COCc1cccc(C[C@H](O)/C=C/[C@H]2CSC(=O)N2CCSCCCC(=O)O)c1
- Cmax [1]: 2.6 ng/mL
- Ki [2]: > 10000 nM
- bioavailability [3]: 2%
- Ki [4]: > 10000 nM
- Ki [5]: > 10000 nM
- Ki [6]: 1.2 nM
- Vd [7]: 0.325 L/kg
- clearance [8]: 47 mL/min/kg
- AUC [9]: 6.1 ng·h/mL
- EC50 [10]: 2.4 nM
- ED50 (Rattus norvegicus [11]): 1 mg/kg

Structure (SMILES): O=C(O)CCCSCCN1C(=O)OC[C@@H]1/C=C/[C@@H](O)Cc1cccc(Cl)c1
- Ki [2]: 630 nM
- Ki [4]: > 10000 nM
- Ki [5]: > 10000 nM
- Ki [6]: 1.5 nM
- EC50 [10]: 23 nM

Structure (SMILES): O=C(O)CCCCCCN1C(=S)CC[C@@H]1/C=C/[C@@H](O)Cc1cccc(C(F)(F)F)c1
- Ki [2]: 450 nM
- Ki [4]: > 10000 nM
- Ki [5]: > 10000 nM
- Ki [6]: 0.38 nM
- EC50 [10]: 10 nM
